Reference: ChEMBL document CHEMBL3865837, “Chemical Constituents of the Rhizomes of Bletilla formosana and Their Potential Anti-inflammatory Activity” (J Nat Prod, 2016)
pIC50: −log10 of the molar value.

Columns and labels:
[1] = Antiinflammatory activity in human neutrophils assessed as inhibition of FMLP/cytochalasin B-induced superoxide anion generation by measuring superoxide dismutase-inhibitable reduction of ferricytochrome c preincubated for 5 mins followed by FMLP/cytochalasin B-induction by spectrophotometric analysis; format: functional, cell-based; conditions: Neutrophil
Outline: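 Neutrophils isolated from healthy donor venous blood (20−30 years old) by dextran sedimentation, Ficoll Hypaque centrifugation and hypotonic erythrocyte lysis, kept at 4 °C in Ca2+-free HBSS pH 7.4. Cells (6 × 10^5 cells/mL) with 0.5 mg/mL ferricytochrome c and 1 mM Ca2+, 37 °C 2 min; compound or 0.1% DMSO 5 min; CB 1 μg/mL 3 min; FMLP 100 nM. A550 followed continuously, ±SOD 100 U/mL; IC50, mean ± SEM, n = 3 or 4.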

[2] = Antiinflammatory activity in human neutrophils assessed as inhibition of fMLP/CB-induced elastase release using MeO-Suc-Ala-Ala-Pro-Val-p-nitroanilide as elastase substrate preincubated for 5 mins followed by fMLP/CB-induction; format: functional, cell-based; conditions: Neutrophil
Outline: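 Donor neutrophils (dextran/Ficoll/hypotonic lysis, held at 4 °C in Ca2+-free HBSS pH 7.4) at 6 × 10^5 cells/mL, equilibrated with 100 μM MeO-Suc-Ala-Ala-Pro-Val-p-nitroanilide at 37 °C for 2 min. Compound or 0.1% DMSO vehicle added for 5 min, then activated with FMLP 100 nM plus CB 0.5 μg/mL. A405 read continuously. IC50 given as mean ± SEM, n = 3 or 4.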

| Structure (SMILES) | pIC50 [1] | pIC50 [2] |
| --- | --- | --- |
| COc1cc(CCc2cccc(O)c2)cc(O)c1-c1c(O)cc(OC)c2c1CCc1cc(O)ccc1-2 | 5.31 | < 5.00 |
| O=Cc1ccc(O)cc1 [4-HYDROXYBENZALDEHYDE] | < 5.00 | 5.48 |
| COc1cc(O)cc(CCc2cccc(O)c2)c1 [BATATASIN III] | 6.05 | 5.33 |
| CC[C@@H](CC[C@@H](C)[C@H]1CC[C@H]2[C@@H]3CC=C4C[C@@H](O[C@@H]5O[C@H](CO)[C@@H](O)[C@H](O)[C@H]5O)CC[C@]4(C)[C@H]3CC[C@]12C)C(C)C | < 5.00 | < 5.00 |
| CC(C)C[C@@](O)(CC(=O)OCc1ccc(O[C@@H]2O[C@H](CO)[C@@H](O)[C@H](O)[C@H]2O)cc1)C(=O)OCc1ccc(O[C@@H]2O[C@H](CO)[C@@H](O)[C@H](O)[C@H]2O)cc1 | < 5.00 | < 5.00 |
| COc1cc(O)cc(CCc2ccccc2)c1 | 5.19 | < 5.00 |
| COc1cc(O)cc2c1-c1ccc(O)cc1CC2 | 6.40 | < 5.00 |
| COc1c(O)cc2c(c1OC)-c1ccc(O)cc1CC2 [ERIANTHRIDIN] | 6.52 | 5.70 |
| COC1=CC(=O)C2=C(CCc3cc(O)ccc32)C1=O | < 5.00 | < 5.00 |
| CCOCc1ccc(O)cc1 | < 5.00 | < 5.00 |
| COc1cc(O)cc2c1-c1cc(-c3c(O)cc(OC)c4c3CCc3cc(O)ccc3-4)c(O)cc1CC2 | 5.82 | 6.30 |
| COc1cc(O)c(-c2c(O)cc(OC)c3c2ccc2cc(O)ccc23)c2ccc3cc(O)ccc3c12 [CIRRHOPETALANTHIN] | 5.85 | 6.22 |
| COc1c(O)cc2ccc3c(Cc4ccc(O)cc4)c(O)ccc3c2c1OC | 5.85 | 5.89 |
| COc1cccc(CCc2cc(O)cc(OC)c2)c1 | 5.19 | < 5.00 |
| COc1cc2c(cc1O)CCc1cc(O)c(OC)c(OC)c1-2 | 6.70 | 5.24 |
| COc1cc2ccc3cc(O)ccc3c2c(OC)c1O | 5.59 | 5.31 |
| COc1cc(O)cc(CCc2ccc(O)c(OC)c2)c1 [GIGANTOL] | 5.68 | 5.49 |
| COc1cc2c(cc1O)CCc1c(-c3c(O)cc(OC)c4c3CCc3cc(O)ccc3-4)c(O)cc(OC)c1-2 | 5.62 | 6.15 |
| COc1cc(O)c(-c2c(O)cc(OC)c3c2ccc2cc(O)ccc23)c2c1-c1ccc(O)cc1CC2 [CIRRHOPETALANTHRIN] | 6.05 | 6.22 |
| COc1cc(O)c(-c2c(O)cc3c(c2OC)-c2ccc(O)cc2CC3)c2c1-c1ccc(O)cc1CC2 | 5.74 | 5.85 |
| CC[C@H](Nc1ncnc2[nH]cnc12)c1nc2cccc(F)c2c(=O)n1-c1ccccc1 [IDELALISIB] | 7.00 | 6.52 |
| COc1cc(O)c(Cc2ccc(O)cc2)c2ccc3cc(O)ccc3c12 | 6.30 | 6.05 |

Now from value to molecule:

| pIC50 [1] | pIC50 [2] | Structure (SMILES) |
| --- | --- | --- |
| 6.40 | 6.22 | COc1cc(O)cc(CCc2cccc(O)c2)c1-c1c(OC)cc(O)c2c1CCc1cc(O)ccc1-2 |
| 5.20 | 5.38 | COc1cccc(CCc2c(Cc3ccc(O)cc3)c(O)cc(OC)c2Cc2ccc(O)cc2)c1 |
| 5.55 | 5.80 | COc1cc2ccc3c(-c4c(O)cc(OC)c5c4ccc4cc(O)c(OC)cc45)c(O)cc(OC)c3c2cc1O |
| 5.80 | 5.72 | COc1c(O)c(Cc2ccc(O)cc2)c2ccc3cc(O)ccc3c2c1OC |
| 5.96 | 5.96 | COc1cc(CCc2cccc(O)c2)c(Cc2ccc(O)cc2)c(O)c1Cc1ccc(O)cc1 |
| 5.96 | 5.74 | COc1c(Cc2ccc(O)cc2)c(O)c(Cc2ccc(O)cc2)c2c1-c1ccc(O)cc1CC2 |
| 5.70 | 5.68 | COc1cc2c(ccc3cc(O)c(OC)c(OC)c32)cc1O |
| 5.60 | < 5.00 | COc1c(O)c(-c2c(O)c(OC)c(OC)c3c2CCc2cc(O)ccc2-3)c2c(c1OC)-c1ccc(O)cc1CC2 |
| 5.66 | 6.05 | COc1cc(CCc2cccc(O)c2)cc(O)c1Cc1ccc(O)cc1 |
| 5.82 | 6.52 | COc1cc2c(ccc3c(-c4c(O)cc(OC)c5c4ccc4cc(O)c(OC)cc45)c(O)cc(OC)c32)cc1O |
| 5.44 | 5.66 | COc1cc(O)c(Cc2ccc(O)cc2)c(CCc2cccc(O)c2)c1 |
| 5.38 | 5.92 | COc1cc(O)cc2c1-c1cc(-c3c(O)cc(OC)c4c3ccc3cc(O)ccc34)c(O)cc1CC2 |
| 6.70 | 6.40 | COc1cc(O)c(-c2c(O)c(Cc3ccc(O)cc3)c3c(c2OC)-c2ccc(O)cc2CC3)c2c1-c1ccc(O)cc1CC2 |
| 5.77 | < 5.00 | COc1c(O)cc2ccc3cc(O)ccc3c2c1OC [NUDOL] |
| 5.77 | 5.55 | COc1cc(O)cc(CCc2cccc(O)c2)c1Cc1ccc(O)cc1 |
| 6.15 | 6.15 | COc1cc(O)c(Cc2ccc(O)cc2)c(CCc2cccc(O)c2)c1Cc1ccc(O)cc1 |
| 6.70 | 5.70 | COc1c(Cc2ccc(O)cc2)c(O)cc2c1-c1ccc(O)cc1CC2 |
| 6.70 | 5.70 | COc1cc(O)c(Cc2ccc(O)cc2)c2c1-c1ccc(O)cc1CC2 |
| 5.72 | 5.77 | COc1cc2c(ccc3c(-c4c(O)cc(OC)c5c4ccc4cc(O)ccc45)c(O)cc(OC)c32)cc1O |
